Measurements published in ChEMBL document CHEMBL1131242, “6beta-Acetoxynortropane: a potent muscarinic agonist with apparent selectivity toward M2-receptors” (J Med Chem, 1998).

Legend:
[1] = target: Muscarinic acetylcholine receptor M4 (Homo sapiens) (UniProt P08173); assay: Inhibition of binding of [3H]quinuclidinyl benzilate to Muscarinic acetylcholine receptor M4 in membranes of transfected CHO cells
[2] = target: T1, Muscarinic acetylcholine receptor M2 (Homo sapiens, UniProt P08172); assay: Inhibition of binding of [3H]quinuclidinyl benzilate to muscarinic receptors in membranes of CHO cells transfected with Muscarinic acetylcholine receptor M2; type: cell membranes
T1 sequence (P08172 whole entry): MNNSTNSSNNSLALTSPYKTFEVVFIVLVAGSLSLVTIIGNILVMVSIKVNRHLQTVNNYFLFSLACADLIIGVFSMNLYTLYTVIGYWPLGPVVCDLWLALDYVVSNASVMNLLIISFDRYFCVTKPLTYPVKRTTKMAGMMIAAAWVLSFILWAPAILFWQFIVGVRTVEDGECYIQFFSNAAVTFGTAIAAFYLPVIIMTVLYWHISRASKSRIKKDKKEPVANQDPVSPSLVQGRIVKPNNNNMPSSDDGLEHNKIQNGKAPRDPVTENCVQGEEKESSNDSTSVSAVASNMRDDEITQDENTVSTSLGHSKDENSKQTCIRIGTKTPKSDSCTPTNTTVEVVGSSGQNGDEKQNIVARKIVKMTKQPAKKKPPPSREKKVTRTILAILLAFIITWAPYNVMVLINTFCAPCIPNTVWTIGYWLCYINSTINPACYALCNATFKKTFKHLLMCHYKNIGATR

[3] = target: Muscarinic acetylcholine receptor M2 (Homo sapiens) (UniProt P08172); assay: Inhibition of binding of [3H]quinuclidinyl benzilate to Muscarinic acetylcholine receptor M2 in membranes of transfected CHO cells
[4] = target: T1, Muscarinic acetylcholine receptor M2; assay: Inhibitory activity against [3H]quinuclidinyl Benzilate binding to Muscarinic acetylcholine receptor M2 in the presence of GTP
Method in brief: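 Membranes from CHO cells expressing human M2 receptor. Competition against 0.1 nM [3H]quinuclidinyl benzilate in 25 mM sodium phosphate pH 7.4, 5 mM MgCl2, without or with 10 μM GTP; 30 min at 37 °C, triplicate. Nonspecific binding with 1 μM atropine. Filtration, scintillation counting.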

[5] = target: T2, Muscarinic acetylcholine receptor M1 (Rattus norvegicus, UniProt P08482); assay: The compound was evaluated for inhibition of binding of [3H]quinuclidinyl benzilate to Muscarinic acetylcholine receptor M1 in Rat Cerebral Cortical Membranes
T2 sequence (P08482 whole entry): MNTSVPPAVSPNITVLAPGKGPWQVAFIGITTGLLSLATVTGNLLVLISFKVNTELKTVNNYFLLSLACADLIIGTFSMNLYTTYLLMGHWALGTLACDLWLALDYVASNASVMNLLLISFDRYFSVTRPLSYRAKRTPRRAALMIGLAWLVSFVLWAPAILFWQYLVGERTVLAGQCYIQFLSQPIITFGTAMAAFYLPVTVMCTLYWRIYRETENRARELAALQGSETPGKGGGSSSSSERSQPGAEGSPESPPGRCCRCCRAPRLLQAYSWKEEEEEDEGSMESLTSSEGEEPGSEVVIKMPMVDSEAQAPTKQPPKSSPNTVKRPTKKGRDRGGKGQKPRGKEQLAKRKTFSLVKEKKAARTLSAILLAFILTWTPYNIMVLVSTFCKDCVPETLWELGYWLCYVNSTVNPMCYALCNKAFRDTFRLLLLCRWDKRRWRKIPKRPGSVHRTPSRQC
Method in brief: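 Rat cerebral cortex membranes were homogenised in 50 mM Tris-HCl pH 7.4 and diluted in HEPES binding buffer. They were incubated with 0.2 nM [3H]quinuclidinyl benzilate in 20 mM HEPES pH 7.4 with 10 mM MgCl2 and 100 mM NaCl for 30 min at 37 °C, in triplicate. Nonspecific binding used 1 µM atropine. Filtration was followed by scintillation counting.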

[6] = target: T3, Muscarinic acetylcholine receptor M4 (Homo sapiens, UniProt P08173); assay: Inhibition of binding of [3H]quinuclidinyl benzilate to muscarinic receptors in membranes of CHO cells transfected with Muscarinic acetylcholine receptor M4; type: cell membranes
T3 sequence (P08173 whole entry): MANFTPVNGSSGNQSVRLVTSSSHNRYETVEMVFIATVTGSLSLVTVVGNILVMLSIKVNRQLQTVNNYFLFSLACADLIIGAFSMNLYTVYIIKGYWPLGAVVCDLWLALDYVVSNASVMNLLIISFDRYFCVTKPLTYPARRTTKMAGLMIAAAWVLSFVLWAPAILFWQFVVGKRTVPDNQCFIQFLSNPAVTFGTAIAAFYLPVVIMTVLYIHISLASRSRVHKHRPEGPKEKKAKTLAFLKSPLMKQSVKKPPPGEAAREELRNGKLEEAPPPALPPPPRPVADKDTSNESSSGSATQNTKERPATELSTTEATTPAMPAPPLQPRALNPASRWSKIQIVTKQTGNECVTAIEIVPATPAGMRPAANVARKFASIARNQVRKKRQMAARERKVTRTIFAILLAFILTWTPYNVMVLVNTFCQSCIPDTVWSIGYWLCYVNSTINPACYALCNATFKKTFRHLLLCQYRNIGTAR

[7] = target: Muscarinic acetylcholine receptor M4 (Homo sapiens) (UniProt P08173); assay: Inhibitory activity against [3H]-cyclic AMP accumulation in CHO transfected cells mediated by Muscarinic acetylcholine receptor M4
[8] = target: Muscarinic acetylcholine receptor M1 (Homo sapiens) (UniProt P11229); assay: Inhibitory activity against stimulation of [3H]inositol monophosphate accumulation in [3H]inositol-labelled CHO transfected cells mediated by Muscarinic acetylcholine receptor M1
[9] = target: Muscarinic acetylcholine receptor M2 (Homo sapiens) (UniProt P08172); assay: Inhibition of binding of 0.1 nM [3H]quinuclidinyl benzilate to Muscarinic acetylcholine receptor M2 in membranes of transfected CHO cells in the absence of GTP
[10] = target: T2, Muscarinic acetylcholine receptor M1; assay: Inhibition of binding of [3H]oxotremorine M to Muscarinic acetylcholine receptor M1 in rat cerebral cortical membranes; type: cell membranes, Membrane
Method in brief: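 Agonist radioligand assay: rat cortical membranes with 2 nM [3H]oxotremorine M in 25 mM sodium phosphate pH 7.4 with 5 mM MgCl2, 2 h at 25 °C, in triplicate. Nonspecific binding used 5 µM atropine. Filtration followed by scintillation counting.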

[11] = target: T4, Muscarinic acetylcholine receptor M3 (Homo sapiens, UniProt P20309); assay: Inhibition of binding of [3H]quinuclidinyl benzilate to muscarinic receptors in membranes of CHO cells transfected with Muscarinic acetylcholine receptor M3; type: cell membranes
Target sequence in this assay (P20309 whole entry): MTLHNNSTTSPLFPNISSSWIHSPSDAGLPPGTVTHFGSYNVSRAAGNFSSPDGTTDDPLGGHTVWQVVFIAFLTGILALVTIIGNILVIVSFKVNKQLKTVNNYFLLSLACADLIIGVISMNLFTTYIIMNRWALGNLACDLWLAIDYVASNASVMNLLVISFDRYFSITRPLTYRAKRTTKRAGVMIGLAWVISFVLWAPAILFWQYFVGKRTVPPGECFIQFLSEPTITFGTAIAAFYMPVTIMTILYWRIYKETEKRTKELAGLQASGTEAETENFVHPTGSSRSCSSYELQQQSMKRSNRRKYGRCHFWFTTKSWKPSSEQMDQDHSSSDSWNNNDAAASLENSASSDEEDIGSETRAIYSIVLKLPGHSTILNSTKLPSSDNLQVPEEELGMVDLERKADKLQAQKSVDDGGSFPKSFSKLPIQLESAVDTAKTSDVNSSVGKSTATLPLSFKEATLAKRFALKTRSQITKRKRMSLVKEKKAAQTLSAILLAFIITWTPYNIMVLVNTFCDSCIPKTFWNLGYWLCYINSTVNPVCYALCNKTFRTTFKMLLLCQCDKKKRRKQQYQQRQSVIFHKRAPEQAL

[12] = target: T4, Muscarinic acetylcholine receptor M3; assay: Inhibitory activity against stimulation of [3H]inositol monophosphate accumulation in [3H]inositol-labelled CHO transfected cells mediated by Muscarinic acetylcholine receptor M3
Target sequence in this assay (P20309 whole entry, looked up): as the sequence (P20309 whole entry) above

[13] = target: T2, Muscarinic acetylcholine receptor M1
[14] = target: Muscarinic acetylcholine receptor M2 (Homo sapiens) (UniProt P08172); assay: Inhibition of binding of 0.1 nM [3H]quinuclidinyl benzilate to Muscarinic acetylcholine receptor M2 in membranes of transfected CHO cells in the presence of 10 uM GTP

Chain of Muscarinic acetylcholine receptor M1 (Homo sapiens) (P11229 whole entry, looked up): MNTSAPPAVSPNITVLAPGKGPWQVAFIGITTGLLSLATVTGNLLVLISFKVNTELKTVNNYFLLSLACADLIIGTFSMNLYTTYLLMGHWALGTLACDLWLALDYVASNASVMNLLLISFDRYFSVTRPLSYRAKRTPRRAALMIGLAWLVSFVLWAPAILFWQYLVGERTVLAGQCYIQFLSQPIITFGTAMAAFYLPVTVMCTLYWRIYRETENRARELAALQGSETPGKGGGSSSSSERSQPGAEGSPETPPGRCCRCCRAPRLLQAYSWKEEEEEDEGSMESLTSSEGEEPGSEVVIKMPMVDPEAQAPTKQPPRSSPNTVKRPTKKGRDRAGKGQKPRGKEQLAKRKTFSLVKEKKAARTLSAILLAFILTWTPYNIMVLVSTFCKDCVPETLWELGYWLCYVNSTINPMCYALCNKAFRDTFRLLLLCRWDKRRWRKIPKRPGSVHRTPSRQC

CC(=O)OC1CC2CCCC1N2 (centres undefined)
Ki [1]: 33 nM | Ki [2]: 2.6 nM | Ki [3]: 2.6 nM | IC50 [4]: 120 nM | Ki [5]: 22000 nM | Ki [6]: 33 nM | IC50 [7]: 11 nM (agonist) | EC50 [8]: 23 nM | IC50 [9]: 17 nM | Ki [10]: 5.6 nM | Ki [11]: 680 nM | EC50 [12]: 3.6 nM | Ki [13]: 22000 nM | IC50 [14]: 120 nM
